Laboratory results published in publication PMC12597218 (Chemmedchem, 2025).
Values after ≈ are worked out from the molar mass of the structure shown. Values belong to the compound of their own block, whether it stands above or below them.

Key:
[1] = system: Nrf2 (ARE stimulation) in HEK293‐ARE‐Luc reporter cell line; assay: Intracellular Nrf2 activation assay; assay type: cell-based; conditions: 24 h; for Nrf2 activity, fold change in luminescence intensity compared with the control group: test sample 10 μM, n = 3; for Intracellular Nrf2 activating effect at lower concentration (dose‐dependency): 5 μM
Procedure, shortened: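 HEK293‐ARE‐Luc (NRF2/ARE luciferase stable line) cells (2.0 × 10⁴/well) were grown 24 h, then given test compound in DMSO (1, 2.5, 5 or 10 μM) for 24 h. One‐step luciferase reagent was added for 15 min at room temperature and luminescence read. Activation is expressed as the luminescence ratio to vehicle control, n = 3. tBHQ served as reference.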

HO‐1 and NQO1 mRNA = assay: Nrf2 target gene mRNA expression in RAW264.7 cells; assay type: cell-based, Murine; conditions: 8 h
Procedure, shortened: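 RAW264.7 murine macrophage‐like cells (DMEM, 10% FBS, 37 °C, 5% CO₂) were treated with test compound for 8 h. HO‐1 and NQO1 mRNA were then measured by quantitative real‐time RT‐PCR with gene‐specific primers, with GAPDH primers also listed. Experiments were independent, at least three times. Mean ± SD.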

Solubility in PBS = assay type: physicochemical; conditions: 37 °C, pH 7.4, aqueous buffer, kinetic from dmso stock
Procedure, shortened: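 A 10 mM DMSO stock of test compound was diluted into PBS and rotated at 1,000 rpm, 37 °C, for 4 h. The solution was filtered through a 0.45 μm PVDF membrane by centrifugation. […] Two technical replicates.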

[2] = Metabolic stability in human liver microsomes; assay type: in vitro ADME; conditions: pH 7.4
Procedure, shortened: (§1)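 Test compound (1 μM) with human or mouse liver microsomes (0.2 mg mL⁻¹), 1 mM EDTA and 0.1 M phosphate (pH 7.4) was preincubated 5 min. Reaction was started with 1 mM NADPH (final) and run 30 min at 37 °C. Samples were quenched in acetonitrile with methyltestosterone internal standard, and parent loss versus time zero was measured by LC–MS/MS. CLint was scaled using 48.8/45.4 mg protein per g liver and 25.7/87.5 g liver per kg (human/mouse). Two technical replicates.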

HEK293‐ARE‐Luc cells = assay: Cytotoxicity; assay type: cell-based; conditions: concentrations up to 50 μM
Procedure, shortened: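 HEK293‐ARE‐Luc cells (5.0 × 10⁴/well; DMEM, 10% FBS, 37 °C, 5% CO₂) were grown 24 h, then exposed to test compound added in DMSO for 24 h. CCK‐8 (WST‐8) reagent was added for 4 h and absorbance read at 420 nm. Cell viability was calculated, n = 3.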

[3] = Metabolic stability in mouse liver microsomes; assay type: in vitro ADME; conditions: pH 7.4
Procedure, shortened: as §1

[4] = Parallel artificial membrane permeability assay; assay type: in vitro ADME; conditions: PAMPA
[5] = molecular target: Keap1‐DC domain and the ETGE‐motif fragment peptide of Nrf2 (Homo sapiens, UniProt Q14145); assay: Fluorescence polarization; assay type: binding
Procedure, shortened: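 Fluorescence polarization read-out, using a commercial Keap1–Nrf2 inhibitor screening kit run according to the manufacturer's protocol with slight modifications.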

[6] = system: LPS‐stimulated RAW264.7 cells; assay: Anti‐inflammatory effect in LPS‐stimulated RAW264.7 cells; assay type: cell-based, Murine; conditions: RAW264.7, pretreated 8 h
Procedure, shortened: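 For NO, RAW264.7 cells (5 × 10⁵ cells/500 μL; DMEM, 10% FBS, 37 °C, 5% CO₂) were treated with test compound, given LPS (1 μg mL⁻¹) after 8 h, and incubated 16 h at 37 °C. Supernatant was mixed with Griess reagent and absorbance read at 540 nm. NO was quantified against a NaNO₂ standard. Mean ± SD.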

Protein binding ratio = assay type: in vitro ADME; conditions: bovine, 10% FBS (fetal bovine serum), pH 7.4
Procedure, shortened: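 Test compound (1 μM) in 10% FBS (150 μL) was dialysed against 150 μL of 0.1 M phosphate buffer (pH 7.4) across a 12–14 kDa MWCO membrane, 37 °C, 6 h, 80 rpm. Buffer and serum samples were matrix‐matched, precipitated with acetonitrile/IS, and analysed by LC‐MS/MS. fu = C_buffer/C_plasma. Two technical replicates.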

[7] = LPS 1 μg mL^−1, ELISA and RT‐PCR

Sequence of Keap1‐DC domain and the ETGE‐motif fragment peptide of Nrf2 (Q14145 2-624 limits assumed): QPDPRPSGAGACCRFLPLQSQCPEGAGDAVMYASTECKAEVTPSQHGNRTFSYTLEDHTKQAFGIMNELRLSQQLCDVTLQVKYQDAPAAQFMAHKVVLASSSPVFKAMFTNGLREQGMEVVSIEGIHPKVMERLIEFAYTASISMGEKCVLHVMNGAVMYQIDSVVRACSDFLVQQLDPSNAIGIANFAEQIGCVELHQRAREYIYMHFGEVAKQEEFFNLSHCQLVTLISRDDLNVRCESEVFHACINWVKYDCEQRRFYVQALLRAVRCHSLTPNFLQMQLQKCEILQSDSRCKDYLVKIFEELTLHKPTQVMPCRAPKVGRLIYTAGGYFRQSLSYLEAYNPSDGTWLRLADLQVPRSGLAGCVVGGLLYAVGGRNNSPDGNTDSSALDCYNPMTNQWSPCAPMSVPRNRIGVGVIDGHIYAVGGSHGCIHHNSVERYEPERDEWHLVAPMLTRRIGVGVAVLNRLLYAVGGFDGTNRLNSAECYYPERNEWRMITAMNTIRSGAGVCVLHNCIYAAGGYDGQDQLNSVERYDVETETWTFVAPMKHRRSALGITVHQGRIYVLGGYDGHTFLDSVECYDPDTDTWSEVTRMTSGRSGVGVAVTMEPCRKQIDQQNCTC

Compound: CCOc1ccc(S(=O)(=O)Nc2cc(CC(=O)Nc3ccccc3)c(NS(=O)(=O)c3ccc(OCC)cc3)c3ccccc23)cc1 [Compound 5h, 2‐(1,4‐Bis((4‐ethoxyphenyl)sulfonamido)naphthalen‐2‐yl)‐N‐phenylacetamide]
Nrf2 activity, fold change in luminescence intensity compared with the control group [1]: no effect on Nrf2 activity

solubility at 4 h (Solubility in PBS): 2.65 µM (≈ 1.69 µg/mL) | CLint scaled at 1 μM [2]: 32.8 L/h/kg | CLint scaled at 1 μM [3]: 137 L/h/kg | Papp at 4 h [4]: 30.6 nm/s | IC50 [5]: 1.07 ± 0.04 µM | fraction unbound at 6 h, 1 μM (Protein binding ratio): < 0.0342
Compound: CCOc1ccc(S(=O)(=O)Nc2cc(CC(=O)N3CCCC3)c(NS(=O)(=O)c3ccc(OCC)cc3)c3ccccc23)cc1 [Compound 5i, N,N′‐(2‐(2‐Oxo‐2‐(pyrrolidin‐1‐yl)ethyl)naphthalene‐1,4‐diyl)bis(4‐ethoxybenzenesulfonamide)]
NQO1 mRNA expression, increase (HO‐1 and NQO1 mRNA; 12.5 µM and higher concentrations): approximately 50 fold | HO‐1 mRNA expression (HO‐1 and NQO1 mRNA; 12.5 μM): significantly upregulated | HO‐1 mRNA expression at higher concentrations (HO‐1 and NQO1 mRNA; concentrations above 12.5 μM): downregulated the gene relative to the peak expression | Cytotoxicity (WST‐8 assay) (HEK293‐ARE‐Luc cells): did not exhibit cytotoxicity | Intracellular Nrf2 activating effect at lower concentration (dose‐dependency) [1]: notable activity | CCL2 expression [6, 7]: dose‐dependent reduction | TNF‐α expression [6, 7]: dose‐dependent reduction | Nitric oxide (NO) level ([6]; LPS 1 μg mL^−1, Griess reagent): dose‐dependent reduction | iNOS expression ([6]; LPS 1 μg mL^−1, RT‐PCR): dose‐dependent reduction

IC50 [5]: 2.43 ± 0.17 µM
Compound: CCOc1ccc(S(=O)(=O)Nc2cc(CC(=O)N3CCCCC3)c(NS(=O)(=O)c3ccc(OCC)cc3)c3ccccc23)cc1 [Compound 5j, N,N′‐(2‐(2‐Oxo‐2‐(piperidin‐1‐yl)ethyl)naphthalene‐1,4‐diyl)bis(4‐ethoxybenzenesulfonamide)]
Intracellular Nrf2 activating effect at lower concentration (dose‐dependency) [1]: notable activity | Nrf2 activity, fold change in luminescence intensity compared with the control group [1]: notable Nrf2 activation effects

Papp at 4 h [4]: 231 nm/s
Compound: Cc1cc(=O)n(-c2ccccc2)n1C [antipyrine]

Papp at 4 h [4]: 18.5 nm/s
Compound: COCCc1ccc(OCC(O)CNC(C)C)cc1 (stereo not shown) [metoprolol]

Compound: CC(C)(C)c1cc(O)ccc1O [tBHQ, tert‐butylhydroquinone, reference compound]
Nrf2 activity, fold change in luminescence intensity compared with the control group [1]: approximately tenfold
